Format in all cases: cell-based
Common to all, as to details: Cricetulus griseus

The test system of experiment [1] is V79-379A. The experiment can be described thus: Cytofluorimetric analysis of V79 379A chinese hamster cells incubated under hypoxic conditions with the compound (10e-4 M). The procedure, abridged: (§1)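 V79 379A Chinese hamster cells grown as exponential suspension cultures in Eagle's MEM (Earle's salts, suspension-modified) with 7.5% foetal calf serum. Cells incubated with drug at 37 °C under oxic (air + 5% CO2) or hypoxic (nitrogen + 5% CO2) gassing. Flow cytometry used 365 nm laser excitation at 100-200 mW. Emission collected >390 nm, or >410 nm for some compounds. Data gated on forward scatter and fluorescence to exclude debris. Mean fluorescence in arbitrary units, normalized for PMT gain and laser power.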

Experiment [2] relates to V79-379A. The experiment can be described thus: Cytofluorimetric analysis of V79 379A chinese hamster cells incubated under oxic conditions with the compound (10e-4 M). The procedure, abridged:
as §1

Experiment [3] concerns V79-379A. The experiment is described as follows: Maximum accumulation of fluorescent metabolites in V79 379A chinese hamster cells after incubation with the compound (10e-4) at tmax. The procedure, abridged: as §1

As for `CCOC(=O)c1c(C)c(CN(C)CCCn2ccnc2[N+](=O)[O-])c2ccccn12`, the Fluorescence with V79-379A [1] is 765 AU; in the experiment with V79-379A [2], 258 AU. For the same compound, in the experiment on V79-379A [3], the Tmax came to 6 h.
In the same order, the values of `O=c1c(NCC(O)Cn2ccnc2[N+](=O)[O-])cnc2ccccn12` (centres undefined) are 1750 AU, 603 AU and 6 h.
In the same order, the values of `O=[N+]([O-])c1nccn1CC(O)CNc1ccc(-c2cn3ccccc3n2)cc1` (centres undefined) are 1570 AU, 417 AU and 6 h.
As to `Cc1c(C)n2c(CN(C)CC(O)Cn3ccnc3[N+](=O)[O-])c(C)c(=O)n2c1=O` (centres undefined), the values for the Fluorescence in the experiment with V79-379A [1] and in the experiment on V79-379A [2] were 55 AU and 43 AU, respectively. In the experiment with V79-379A [3], the Tmax worked out at 15 h.
Regarding `O=[N+]([O-])c1nccn1CC(O)CNc1ccc(-c2cc3ccccn3c2)cc1` (centres undefined), the Fluorescence in the experiment on V79-379A [1] amounted to 169 AU; in the experiment with V79-379A [2] it was 107 AU. Besides, the Tmax in the experiment on V79-379A [3] was determined as 6 h.
Consider `N#Cc1c(C(=O)NCCN(CCO)CC(O)Cn2ccnc2[N+](=O)[O-])cn2ccccc12` (centres undefined), for which the Fluorescence amounted to 81 AU in the experiment with V79-379A [1] and 27 AU in the experiment on V79-379A [2]. Moreover, the Tmax with V79-379A [3] was 6 h.
With `Cc1c(C)n2c(CNCC(O)Cn3ccnc3[N+](=O)[O-])c(C)c(=O)n2c1=O` (centres undefined), the Fluorescence with V79-379A [1] came to 89 AU; with V79-379A [2] it was 33 AU. Moreover, the Tmax in the experiment with V79-379A [3] worked out at 15 h.
For `CCOC(=O)c1c(C(=O)NCCN(CCO)CC(O)Cn2ccnc2[N+](=O)[O-])cn2ccccc12` (centres undefined) the same measures were 1140 AU, 66 AU and 6 h.

Values taken from ChEMBL document CHEMBL1126049, “Bioreductive fluorescent markers for hypoxic cells: a study of 2-nitroimidazoles with 1-substituents containing fluorescent, bridgehead-nitrogen, bicyclic systems” (J Med Chem, 1992).
